# Results published in PubChem BioAssay.
# Calls of active or inactive are those of the source. Rule as the data show it, unless noted: active = inhibition above about 30%; inactive = the rest.
# Tests used:
# [1] = reduced viability of SK-BR-3 breast cancer cells – cell-based, 24 h, human, pilot screen (AID 572;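 active = viability at or below 10% of carrier control in both of two separate runs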;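 also: compound exposure lasted between 18 and 24 h rather than exactly 24 h; 100% = carrier-treated control wells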); conditions: SK-BR-3 viability, CellTiter-Glo luminescence, at 10 µM, stronger effect = lower value
# [2] = HUVEC growth inhibition – cell-based, human, primary screen (AID 575;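 active = viability at or below 30% in both replicate assays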;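 also: 100% = median of untreated cell wells with 0.1% DMSO on each plate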); conditions: HUVEC proliferation, CellTiter-Glo luminescence, 72 h; at 10 µM; stronger effect = lower value
# Summary of the method: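 System – primary HUVEC, no more than 12 passages · Medium – Low-serum (2% FBS) EBM, supplemented · Times – 72 h exposure, 37 °C, 5% CO2, 30 min RT equilibration · Measured by – luminescent ATP assay · Read-out – % viability relative to median vehicle-well signal on each plate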
# [3] = H69AR cell proliferation blockers – human, duplicate replicates, primary screen (AID 580;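 active = viability at or under a set limit in both replicates, limit being median viability minus 3 SD, cut at about 48% in these data, passing the limit was not always enough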;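 also: 100% = mean luminescence of untreated wells and 0% = no signal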); conditions: H69AR lung tumor cells viability, ATP luminescence, 72 h; at 10 µM; stronger effect = lower value
# [4] = MRP1 drug-resistance reversers in H69AR cells – cell-based, doxorubicin co-treatment, pilot screen (AID 601;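 active = viability loss from added drug above about 55%, and viability with drug at most 40%, in both replicates, limit read from the data, passing the limit was not always enough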); conditions: CellTiter-Glo, 72 h, at 10 µM; for differential viability (reversal): stronger effect = higher value
# [5] = yeast transport mutant growth inhibition pilot in 384-well plates, post-Golgi transport modulator project (AID 636; in the data active = inhibition above about 31%); conditions: absorbance 615 nm, about 18 h, stronger effect = higher value
# [6] = growth suppression of yeast trafficking mutant, preliminary HTS, modulators of trafficking downstream of Golgi apparatus project, 1536-format plate, OD 615 nm (AID 637); conditions: yeast transport mutant growth, absorbance 615 nm, 18 h; stronger effect = higher value
# [7] = H69AR cells + 2 uM doxorubicin, measured here: viability with 2 uM doxorubicin, stronger effect = lower value
# [8] = H69AR cells, compound alone cytotoxicity
Structure (SMILES),viability [1],viability [2],viability [3],differential viability (reversal) ([4]; H69AR cells + 2 uM doxorubicin),"viability [4, 7]","viability [4, 8]",inhibition [5],inhibition [6]
COc1cc(C(=O)OCc2cc3ccccc3[nH]c2=O)cc(OC)c1OC,117% (inactive),68.6% (inactive),82.4% (inactive),11.3% (inactive),71.1%,82.4%,-2.8% (inactive),-2.91% (inactive)
Cc1cc2c(c(=O)n1C)C(Cc1ccccc1)C(C#N)=C(N)O2 (stereo unspecified),95% (inactive),109% (inactive),95.1% (inactive),9.48% (inactive),85.6%,95.1%,-5.54% (inactive),2.55% (inactive)
CCOC(=O)c1nnc2ccnn2c1N,74% (inactive),87.9% (inactive),109% (inactive),1.61% (inactive),107%,109%,-4.79% (inactive),-2.91% (inactive)
CCOC(=O)Nc1cc(OC)c(OC)cc1Cc1nccc2cc(OC)c(OC)cc12,113% (inactive),95.7% (inactive),87.1% (inactive),5.61% (inactive),81.5%,87.1%,-2.05% (inactive),28.7% (inactive)
Cc1cc(C)cc(-n2nnc(C(=O)NCc3ccc4c(c3)OCO4)c2N)c1,106% (inactive),88.5% (inactive),97.7% (inactive),-6.51% (inactive),104%,97.7%,-5.19% (inactive),0% (inactive)
C=CCN(CC=C)C(=O)Nc1cc(Cl)ccc1OC,83% (inactive),95.3% (inactive),96.9% (inactive),0% (inactive),96.9%,96.9%,-8.77% (inactive),-3.27% (inactive)
COc1ccc(C2/C(=C(/O)c3ccc(OC(C)C)cc3)C(=O)C(=O)N2CCCN2CCOCC2)cc1 (stereo unspecified),112% (inactive),97.7% (inactive),92.4% (inactive),-12.4% (inactive),105%,92.4%,-5.21% (inactive),-1.09% (inactive)
CCOc1cc(C(=O)Nc2ncccn2)cc(OCC)c1OCC,117% (inactive),105% (inactive),87.5% (inactive),4.8% (inactive),82.7%,87.5%,-2.86% (inactive),5.08% (inactive)
O=C(c1ccco1)N1CCN(CC2CC3C=CC2C3)CC1 (stereo unspecified),91% (inactive),110% (inactive),95.8% (inactive),5.7% (inactive),90.1%,95.8%,-1.43% (inactive),-2.13% (inactive)
CC1CCCc2sc3nc(NCc4ccco4)n4ncnc4c3c21 (stereo unspecified),104% (inactive),79.2% (inactive),83.3% (inactive),-1.71% (inactive),85%,83.3%,-3.97% (inactive),20.3% (inactive)
CC(C)OC(=O)c1cc(NC(=O)C2C3CCC(O3)C2C(=O)O)cc(C(=O)OC(C)C)c1 (stereo unspecified),106% (inactive),88.1% (inactive),92.9% (inactive),3.01% (inactive),89.9%,92.9%,-7.81% (inactive),-1.09% (inactive)
CCN(C(C)=O)c1nnc(CSc2nc3ccccc3s2)s1,114% (inactive),72.5% (inactive),100% (inactive),13.3% (inactive),86.7%,100%,-0.52% (inactive),-2.95% (inactive)
C[C@@H]1CCC[C@H](C)N1NC(=O)c1ccc(Cl)c(S(N)(=O)=O)c1,100% (inactive),88.5% (inactive),99.7% (inactive),7.9% (inactive),91.8%,99.7%,0.39% (inactive),-6.5% (inactive)
CCC(=O)OC1(C#CCOc2ccc(OC)cc2)CCN(C)CC1,94% (inactive),105% (inactive),105% (inactive),1.41% (inactive),103%,105%,-0.53% (inactive),1.64% (inactive)
O=C(CSc1nnc(-c2ccc(Br)cc2)n1C1CCCCC1)N1CCCC1,64% (inactive),113% (inactive),80.2% (inactive),-6.92% (inactive),87.1%,80.2%,-6.58% (inactive),-2% (inactive)
CCC(C)n1ncn(-c2ccc(N3CCN(c4ccc(OCC5COC(Cn6cncn6)(c6ccc(Cl)cc6Cl)O5)cc4)CC3)cc2)c1=O (stereo unspecified),84% (inactive),7.76% (active),69.8% (inactive),-1.92% (inactive),71.8%,69.8%,100% (active),96.7% (active)
O=C(NCCC1=CCCCC1)C1CCN(S(=O)(=O)c2cnc[nH]2)CC1,83% (inactive),111% (inactive),104% (inactive),15.5% (inactive),88.1%,104%,-5.6% (inactive),-1.27% (inactive)
CCOc1ccc(NC(=O)Cn2nnc(-c3ccccc3F)n2)cc1,105% (inactive),100% (inactive),94.6% (inactive),7.41% (inactive),87.2%,94.6%,-4.42% (inactive),-2.3% (inactive)
CS(=O)(=O)N1CCc2cc(S(=O)(=O)Nc3ccc4oc5c(c4c3)CCCC5)ccc21,76% (inactive),43.3% (inactive),88.9% (inactive),-13.8% (inactive),103%,88.9%,-2.47% (inactive),0% (inactive)

Structure (SMILES),viability [1],viability [2],viability [3],differential viability (reversal) ([4]; H69AR cells + 2 uM doxorubicin),"viability [4, 7]","viability [4, 8]",inhibition [5],inhibition [6]
CCOc1ccccc1OCCCCN1CCCC1,87% (inactive),109% (inactive),91.5% (inactive),2.1% (inactive),89.4%,91.5%,-2.21% (inactive),-1.97% (inactive)
COc1ccccc1-c1noc(-c2ccco2)n1,102% (inactive),91% (inactive),90.7% (inactive),-2.78% (inactive),93.5%,90.7%,0% (inactive),-3.55% (inactive)
Cn1c(NC(=O)c2cccc(Cn3cc(Cl)cn3)c2)nc2ccccc21,83% (inactive),72.4% (inactive),68.9% (inactive),0.885% (inactive),68%,68.9%,-4.93% (inactive),-2.79% (inactive)
CN(C)CCCOC(=O)CCc1ccccc1,95% (inactive),126% (inactive),96.3% (inactive),2.46% (inactive),93.9%,96.3%,-4.73% (inactive),-7.09% (inactive)
Cc1cc(=O)oc2ccc(OCC(=O)N(Cc3ccc(F)cc3)Cc3ccco3)cc12,91% (inactive),50.9% (inactive),72% (inactive),11.6% (inactive),60.5%,72%,-2.47% (inactive),-9.35% (inactive)
COc1cccc(-c2nnc(NC(=O)Cc3cccs3)s2)c1,88% (inactive),84.8% (inactive),82.6% (inactive),-14.2% (inactive),96.8%,82.6%,-5.34% (inactive),5.16% (inactive)
CCCOc1cccc(NC(=O)c2c(-c3ccccc3)noc2C)c1,94% (inactive),89.7% (inactive),86.7% (inactive),-15.2% (inactive),102%,86.7%,0.78% (inactive),-1.97% (inactive)
Cc1ccccc1C(=O)NC1CCN(Cc2nnnn2CCc2ccccc2)CC1,124% (inactive),112% (inactive),86.8% (inactive),-4.45% (inactive),91.3%,86.8%,-5.19% (inactive),7.05% (inactive)
COC(=O)CS(=O)(=O)c1nnc([C@H](Cc2ccccc2)NC(=O)OC(C)(C)C)o1,77.5% (inactive),3.82% (active),1.21% (active),0.515% (inactive),0.69%,1.21%,-5.45% (inactive),-12.3% (inactive)
Cc1nc(N)[nH]c(=O)c1CCC(=O)OCC(C)C,107% (inactive),89.7% (inactive),91.2% (inactive),-2.31% (inactive),93.5%,91.2%,-0.78% (inactive),-0.66% (inactive)
O=C(C1=C(O)C(=O)N(c2ncccn2)C1c1cccc(Cl)c1)c1ccco1 (stereo unspecified),119% (inactive),93% (inactive),89.2% (inactive),-3.12% (inactive),92.4%,89.2%,2.33% (inactive),1.29% (inactive)
COc1cc2c(C#N)c(N3CCOCC3)nc(N)c2c(N)n1,85% (inactive),90% (inactive),75.2% (inactive),8.29% (inactive),67%,75.2%,-0.13% (inactive),0.82% (inactive)
Cc1cc(C(=O)Nc2ccc(S(=O)(=O)Nc3onc(C)c3C)cc2)cs1,101% (inactive),101% (inactive),99.4% (inactive),2.97% (inactive),96.4%,99.4%,-3.38% (inactive),0% (inactive)
CC1(C)CN=C(N2CCN(c3ncnc4sc5c(c34)CCCC5)CC2)S1,72% (inactive),54.2% (inactive),77.3% (inactive),-8.36% (inactive),85.6%,77.3%,-1.15% (inactive),0.83% (inactive)
O=C(c1cnn2c(C(F)F)cc(-c3ccccc3)nc12)N1CCN2CCCC2C1 (stereo unspecified),103% (inactive),103% (inactive),79.1% (inactive),-1.71% (inactive),80.8%,79.1%,-4.79% (inactive),1.82% (inactive)
CN(Cc1nc(-c2ccncc2)no1)S(=O)(=O)c1ccc(Cl)cc1,115% (inactive),87.2% (inactive),88.9% (inactive),-9.07% (inactive),98%,88.9%,1.78% (inactive),13.6% (inactive)
Cc1cc2ccccc2c(=O)n1CC(=O)N(C)c1ccc(F)cc1,102% (inactive),84.2% (inactive),102% (inactive),2.95% (inactive),98.9%,102%,-2.3% (inactive),-2.73% (inactive)
COc1ccc(Cl)cc1NC(=O)CCN1CCN(c2ccccc2C)CC1,70% (inactive),110% (inactive),97.1% (inactive),5.5% (inactive),91.6%,97.1%,-8.11% (inactive),-0.36% (inactive)
